What was measured:
A549 = assay: Cytotoxicity against human A549 cells after 24 hrs by MTT assay; assay type: functional, cell-based; conditions: A549, 24 h
Summary of the method: (§1)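 In vitro antiproliferative screen by MTT assay against human MCF-7 breast, HeLa cervical, A549 lung adenocarcinoma and HepG-2 hepatoma cells. Output is the IC50.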

HeLa = assay: Cytotoxicity against human HeLa cells after 24 hrs by MTT assay; assay type: functional, cell-based; summary of the method: as §1
MCF7 [1] = assay: Cytotoxicity against human MCF7 cells after 24 hrs by MTT assay; assay type: functional, cell-based; conditions: MCF7, 24 h; summary of the method: as §1
HepG2 = assay: Cytotoxicity against human HepG2 cells after 24 hrs by MTT assay; assay type: functional, cell-based; conditions: HepG2, 24 h; summary of the method: as §1
L02 = assay: Cytotoxicity against human L02 cells after 24 hrs by MTT assay; assay type: cell-based; conditions: L02, 24 h
Summary of the method: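 Normal human liver L02 cells were tested at multiple concentrations in an MTT assay. Output is the median cytotoxic concentration (CC50).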

MCF7 [2] = assay: Cell cycle arrest in human MCF7 cells assessed as accumulation at G1 phase at 0.3 uM after 12 hrs by propidium iodide staining based flow cytometric method (reference value: 58.69 to 62.23%); assay type: functional
MCF7 [3] = assay: Cell cycle arrest in human MCF7 cells assessed as accumulation at S phase at 0.3 uM after 12 hrs by propidium iodide staining based flow cytometric method (reference value: 27.63 to 32.34%); assay type: functional
MCF7 [4] = assay: Cell cycle arrest in human MCF7 cells assessed as accumulation at G2/M phase at 0.3 uM after 12 hrs by propidium iodide staining based flow cytometric method (reference value: 5.43 to 13.68%); assay type: functional
MCF7 [5] = assay: Cell cycle arrest in human MCF7 cells assessed as accumulation at G1 phase at 0.6 uM after 12 hrs by propidium iodide staining based flow cytometric method (reference value: 58.69 to 62.23%); assay type: functional
MCF7 [6] = assay: Cell cycle arrest in human MCF7 cells assessed as accumulation at S phase at 0.6 uM after 12 hrs by propidium iodide staining based flow cytometric method (reference value: 27.63 to 32.34%); assay type: functional
MCF7 [7] = assay: Cell cycle arrest in human MCF7 cells assessed as accumulation at G2/M phase at 0.6 uM after 12 hrs by propidium iodide staining based flow cytometric method (reference value: 5.43 to 13.68%); assay type: functional
MCF7 [8] = assay: Cell cycle arrest in human MCF7 cells assessed as accumulation at G1 phase at 0.9 uM after 12 hrs by propidium iodide staining based flow cytometric method (reference value: 58.69 to 62.23%); assay type: functional
MCF7 [9] = assay: Cell cycle arrest in human MCF7 cells assessed as accumulation at S phase at 0.9 uM after 12 hrs by propidium iodide staining based flow cytometric method (reference value: 27.63 to 32.34%); assay type: functional
MCF7 [10] = assay: Cell cycle arrest in human MCF7 cells assessed as accumulation at G2/M phase at 0.9 uM after 12 hrs by propidium iodide staining based flow cytometric method (reference value: 5.43 to 13.68%); assay type: functional
MCF7 [11] = assay: Cell cycle arrest in human MCF7 cells assessed as accumulation at G1 phase at 0.6 uM after 4 hrs by propidium iodide staining based flow cytometric method (reference value: 60.19 to 60.87%); assay type: functional
MCF7 [12] = assay: Cell cycle arrest in human MCF7 cells assessed as accumulation at S phase at 0.6 uM after 4 hrs by propidium iodide staining based flow cytometric method (reference value: 29.55 to 32.22%); assay type: functional
MCF7 [13] = assay: Cell cycle arrest in human MCF7 cells assessed as accumulation at G2/M phase at 0.6 uM after 4 hrs by propidium iodide staining based flow cytometric method (reference value: 7.59 to 9.58%); assay type: functional
MCF7 [14] = assay: Cell cycle arrest in human MCF7 cells assessed as accumulation at G1 phase at 0.6 uM after 8 hrs by propidium iodide staining based flow cytometric method (reference value: 60.19 to 60.87%); assay type: functional
MCF7 [15] = assay: Cell cycle arrest in human MCF7 cells assessed as accumulation at S phase at 0.6 uM after 8 hrs by propidium iodide staining based flow cytometric method (reference value: 29.55 to 32.22%); assay type: functional
MCF7 [16] = assay: Cell cycle arrest in human MCF7 cells assessed as accumulation at G2/M phase at 0.6 uM after 8 hrs by propidium iodide staining based flow cytometric method (reference value: 7.59 to 9.58%); assay type: functional
MCF7 [17] = assay: Cell cycle arrest in human MCF7 cells assessed as accumulation at G1 phase at 0.6 uM after 16 hrs by propidium iodide staining based flow cytometric method (reference value: 60.19 to 60.87%); assay type: functional
MCF7 [18] = assay: Cell cycle arrest in human MCF7 cells assessed as accumulation at S phase at 0.6 uM after 16 hrs by propidium iodide staining based flow cytometric method (reference value: 29.55 to 32.22%); assay type: functional
MCF7 [19] = assay: Cell cycle arrest in human MCF7 cells assessed as accumulation at G2/M phase at 0.6 uM after 16 hrs by propidium iodide staining based flow cytometric method (reference value: 7.59 to 9.58%); assay type: functional
MCF7 [20] = assay: Induction of apoptosis in human MCF7 cells assessed as viable cells at 2 uM after 24 hrs by Annexin-V-FITC/propidium iodide staining based flow cytometric method (reference value: 91.6 to 92.7%); assay type: functional; conditions: MCF7, 24 h, read-out: Activity
MCF7 [21] = assay: Induction of apoptosis in human MCF7 cells assessed as early apoptotic cells at 2 uM after 24 hrs by Annexin-V-FITC/propidium iodide staining based flow cytometric method (reference value: 2.36 to 2.86%); assay type: functional
MCF7 [22] = assay: Induction of apoptosis in human MCF7 cells assessed as late apoptotic cells at 2 uM after 24 hrs by Annexin-V-FITC/propidium iodide staining based flow cytometric method (reference value: 2 to 3.7%); assay type: functional
MCF7 [23] = assay: Induction of apoptosis in human MCF7 cells assessed as necrotic cells at 2 uM after 24 hrs by Annexin-V-FITC/propidium iodide staining based flow cytometric method (reference value: 2.35 to 2.49%); assay type: functional
MCF7 [24] = assay: Induction of apoptosis in human MCF7 cells assessed as viable cells at 4 uM after 24 hrs by Annexin-V-FITC/propidium iodide staining based flow cytometric method (reference value: 91.6 to 92.7%); assay type: functional; conditions: MCF7, 24 h, read-out: Activity
MCF7 [25] = assay: Induction of apoptosis in human MCF7 cells assessed as early apoptotic cells at 4 uM after 24 hrs by Annexin-V-FITC/propidium iodide staining based flow cytometric method (reference value: 2.36 to 2.86%); assay type: functional
MCF7 [26] = assay: Induction of apoptosis in human MCF7 cells assessed as late apoptotic cells at 4 uM after 24 hrs by Annexin-V-FITC/propidium iodide staining based flow cytometric method (reference value: 2 to 3.7%); assay type: functional
MCF7 [27] = assay: Induction of apoptosis in human MCF7 cells assessed as necrotic cells at 4 uM after 24 hrs by Annexin-V-FITC/propidium iodide staining based flow cytometric method (reference value: 2.35 to 2.49%); assay type: functional
MCF7 [28] = assay: Induction of apoptosis in human MCF7 cells assessed as viable cells at 8 uM after 24 hrs by Annexin-V-FITC/propidium iodide staining based flow cytometric method (reference value: 91.6 to 92.7%); assay type: functional; conditions: MCF7, 24 h, read-out: Activity
MCF7 [29] = assay: Induction of apoptosis in human MCF7 cells assessed as early apoptotic cells at 8 uM after 24 hrs by Annexin-V-FITC/propidium iodide staining based flow cytometric method (reference value: 2.36 to 2.86%); assay type: functional
MCF7 [30] = assay: Induction of apoptosis in human MCF7 cells assessed as late apoptotic cells at 8 uM after 24 hrs by Annexin-V-FITC/propidium iodide staining based flow cytometric method (reference value: 2 to 3.7%); assay type: functional
MCF7 [31] = assay: Induction of apoptosis in human MCF7 cells assessed as necrotic cells at 8 uM after 24 hrs by Annexin-V-FITC/propidium iodide staining based flow cytometric method (reference value: 2.35 to 2.49%); assay type: functional
MCF7 [32] = assay: Induction of apoptosis in human MCF7 cells assessed as viable cells at 12 uM after 24 hrs by Annexin-V-FITC/propidium iodide staining based flow cytometric method (reference value: 91.6 to 92.7%); assay type: functional; conditions: MCF7, 24 h, read-out: Activity
MCF7 [33] = assay: Induction of apoptosis in human MCF7 cells assessed as early apoptotic cells at 12 uM after 24 hrs by Annexin-V-FITC/propidium iodide staining based flow cytometric method (reference value: 2.36 to 2.86%); assay type: functional
MCF7 [34] = assay: Induction of apoptosis in human MCF7 cells assessed as late apoptotic cells at 12 uM after 24 hrs by Annexin-V-FITC/propidium iodide staining based flow cytometric method (reference value: 2 to 3.7%); assay type: functional
MCF7 [35] = assay: Induction of apoptosis in human MCF7 cells assessed as necrotic cells at 12 uM after 24 hrs by Annexin-V-FITC/propidium iodide staining based flow cytometric method (reference value: 2.35 to 2.49%); assay type: functional

`COc1cc([C@@H]2c3cc4c(cc3[C@H](O)[C@H]3COC(=O)[C@H]23)OCO4)cc(OC)c1OC` [PODOFILOX] gave an IC50 (A549) of 9.34 µM, an IC50 (HeLa) of 7.45 µM and an IC50 (MCF7 [1]) of 7.13 µM. For the same molecule, the IC50 (HepG2) was 5.81 µM, the IC50 (L02) was 3.72 µM and the Activity (MCF7 [2]) was 40.17%. The Activity (MCF7 [3]) was 30.34%, the Activity (MCF7 [4]) was 29.49% and the Activity (MCF7 [5]) was 20.81 - 27.26%. The Activity (MCF7 [6]) was 27.34 - 31.52%, the Activity (MCF7 [7]) was 45.4 - 47.67% and the Activity (MCF7 [8]) was 8.17%. It also gave an Activity (MCF7 [9]) of 19.79%, an Activity (MCF7 [10]) of 72.04% and an Activity (MCF7 [11]) of 47.97%. The Activity (MCF7 [12]) was 29.63%, the Activity (MCF7 [13]) was 22.4% and the Activity (MCF7 [14]) was 37.52%. For the same molecule, the Activity (MCF7 [15]) was 31.73%, the Activity (MCF7 [16]) was 30.75% and the Activity (MCF7 [17]) was 11.02%. For the same molecule, the Activity (MCF7 [18]) was 26.78%, the Activity (MCF7 [19]) was 62.2% and the viability at 2 µM (MCF7 [20]) was 84.2%. It also gave an Activity (MCF7 [21]) of 5.5%, an Activity (MCF7 [22]) of 8.61% and an Activity (MCF7 [23]) of 1.69%. It also gave a viability at 4 µM (MCF7 [24]) of 79.4%, an Activity (MCF7 [25]) of 7.87% and an Activity (MCF7 [26]) of 10.5%. For the same molecule, the Activity (MCF7 [27]) was 2.34%, the viability at 8 µM (MCF7 [28]) was 72.9% and the Activity (MCF7 [29]) was 10.1%. For the same molecule, the Activity (MCF7 [30]) was 12.4%, the Activity (MCF7 [31]) was 4.65% and the viability at 12 µM (MCF7 [32]) was 62.8%. For the same molecule, the Activity (MCF7 [33]) was 13.4%, the Activity (MCF7 [34]) was 17.4% and the Activity (MCF7 [35]) was 6.65%.

From ChEMBL document CHEMBL4052804, “Design and synthesis of piperazine acetate podophyllotoxin ester derivatives targeting tubulin depolymerization as new anticancer agents” (Bioorg Med Chem Lett, 2017)
